These results are taken from ChEMBL document CHEMBL4715682, “Potent trifluoromethoxy, trifluoromethylsulfonyl, trifluoromethylthio and pentafluorosulfanyl containing (1,3,4-oxadiazol-2-yl)benzamides against drug-resistant Gram-positive bacteria” (RSC Med Chem, 2020).

SMILES strings stand for the structures. In brackets after ≈: the same amount, converted by molar mass.

For data set [1], the system named is Listeria monocytogenes. The data set is described as follows: Antibacterial activity against Listeria monocytogenes ATCC 19111 assessed as inhibition of visible bacterial growth incubated for 18 to 20 hrs by CLSI method. Format: functional. Particulars: time 18-20 hrs. The gist of the method: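 Broth microdilution per CLSI. Strains grown aerobically overnight on TSA at 37 °C, suspended to 0.5 McFarland, diluted in CAMHB to about 5×10^5 CFU/mL. Agents serially diluted across plate; aerobic incubation 37 °C for 18-20 h. MIC = lowest concentration completely preventing visible growth.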

For data set [2], the system named is Staphylococcus aureus. The data set is described as follows: Synergistic antibacterial activity against methicillin-resistant Staphylococcus aureus ATCC 33592 assessed as fractional inhibitory concentration index in presence of Vancomycin. Type of data set: functional.
Data set [3] has as its system Staphylococcus aureus. Description: Antibacterial activity against methicillin-sensitive Staphylococcus aureus NRS 107 assessed as inhibition of visible bacterial growth incubated for 18 to 20 hrs by CLSI method. Type of data set: functional. Particulars: time 18-20 hrs. Summed up:
(§1)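 CLSI broth microdilution. Strains grown aerobically overnight on tryptic soy agar at 37 °C, adjusted to 0.5 McFarland and diluted in cation-adjusted Mueller–Hinton broth to about 5×10^5 CFU/mL. Compounds and control drugs serially diluted across the plate. Incubated aerobically at 37 °C for 18-20 h. MIC is the lowest concentration with no visible growth.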

Data set [4] deals with Streptococcus pneumoniae. The data set is described as follows: Antibacterial activity against cephalosporin-resistant Streptococcus pneumoniae ATCC 51916 assessed as inhibition of visible bacterial growth incubated for 18 to 20 hrs by CLSI method. Type of data set: functional. Particulars: time 18-20 hrs. The gist of the method:
as §1

In data set [5] the test system is Staphylococcus aureus. Description: Antibacterial activity against methicillin-resistant Staphylococcus aureus ATCC 33592 assessed as reduction in bacterial count at 3 x MIC incubated upto 24 hrs by time kill analysis. Type of data set: functional. Particulars: time hrs <=24. Summed up: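 Time-kill assay. […] Samples taken at 0, 2, 4, 8, 12 and 24 h, serially diluted in PBS and plated on tryptic soy agar. Viable CFU/mL counted after 18-20 h at 37 °C.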

The test system of data set [6] is Staphylococcus aureus. Description: Antibacterial activity against methicillin-resistant Staphylococcus aureus NRS386 assessed as inhibition of visible bacterial growth incubated for 18 to 20 hrs by CLSI method. Type of data set: functional. Particulars: time 18-20 hrs. Summed up: as §1
For data set [7], the system named is Streptococcus pneumoniae. Description: Antibacterial activity against […] Streptococcus pneumoniae ATCC 700677 assessed as inhibition of visible bacterial growth incubated for 18 to 20 hrs by CLSI method. Particulars: time 18-20 hrs. Type of data set: functional. The gist of the method: as §1
A short description of data set [8]: Hemolytic activity in human RBC at 64 ug/ml incubated for 60 mins relative to control. Type of data set: ADME, cell-based, Erythrocyte. Particulars: red blood cells (erythrocytes), at 64 µg/mL, read-out: Activity. The gist of the method: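 Single-donor human erythrocytes as a 5% v/v suspension in PBS. Compounds serially diluted in PBS, in triplicate, and incubated with RBCs at 37 °C for 60 min. PBS served as the negative control and Triton-X as the positive control. Samples spun at 4,000 rpm for 5 min and supernatant absorbance read at 540 nm. Percent hemolysis = 100×(sample−negative)/(positive−negative).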

Data set [9] concerns Staphylococcus aureus. Description: Antibacterial activity against methicillin-resistant Staphylococcus aureus NRS484 assessed as inhibition of visible bacterial growth incubated for 18 to 20 hrs by CLSI method. Format: functional. Particulars: time 18-20 hrs. Summed up: as §1
Data set [10] relates to Staphylococcus aureus. Description: Antibacterial activity against methicillin-resistant Staphylococcus aureus ATCC 33592 assessed as inhibition of visible bacterial growth incubated for 18 to 20 hrs by CLSI method. Format: functional. Particulars: time 18-20 hrs. The gist of the method:
as §1

Turning to `O=C(Nc1nnc(-c2cccs2)o1)c1ccc(S(=O)(=O)C(F)(F)F)cc1`, the minimal inhibitory concentration (MIC) in data set [1] was 2 µg/mL (≈ 4.96 µM); in [3], 4 µg/mL (≈ 9.92 µM); in data set [4], 2 µg/mL (≈ 4.96 µM); in [6], 4 µg/mL (≈ 9.92 µM); in [7], 1 µg/mL (≈ 2.48 µM); in [9], 4 µg/mL (≈ 9.92 µM). Besides, the MIC in data set [10] turned out to be 0.5 µg/mL (≈ 1.24 µM). Besides, in data set [2], the “fractional inhibitory concentration index (FICI)” value turned out to be 1.03. In data set [5], the Activity worked out at 1.04 log10CFU/ml. Further, in [8], the hemolysis at 1 h, 64 ug/ml stood at 35%.
